This is an account of results in ChEMBL document CHEMBL4011584, “Overcoming drug resistance by cell-penetrating peptide-mediated delivery of a doxorubicin dimer with high DNA-binding affinity” (Eur J Med Chem, 2017).

The nature of data set [1]: Drug level treated with (S,S,R,S,S,S,E)-N,N'-((6S,9S,12S,15S,18S,21S,24S,27S)-30-acetamido-1-amino-6-carbamoyl-9,12,15,18,21,24,27-heptakis(3-guanidinopropyl)-1-imino-8,11,14,17,20,23,26,29,37-nonaoxo-32,33-dithia-2,7,10,13,16,19,22,25,28,36-decaazadotetracontane-38,42-diyl)bis(2-((E)-1-((2S,4S)-4-((2R,4S,5S,6S)-4-amino-5-hydroxy-6-methyltetrahydro-2H-pyran-2-yloxy)-2,5,12-trihydroxy-7-methoxy-6,11-dioxo-1,2,3,4,6,11-hexahydrotetracen-2-yl)-2-hydroxyethylideneaminooxy)acetamide)decaacetate at 1 mM in presence of glutathione after 24 hrs by MALDI-TOF-mass spectroscopic analysis. In outline:
(§1)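 Conjugate at 1 mM in DPBS pH 7.4 with 10 mM glutathione (tenfold excess), 37°C, shaking at 300 rpm. Disulfide reduction followed by HPLC at 480 nm over 24 h. Cleavage products identified by MALDI-TOF MS.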

Data set [2] in a line: Drug level treated with (S,S,R,S,S,S,E)-N,N'-((6S,9S,12S,15S,18S,21S,24S,27S)-30-acetamido-1-amino-6-carbamoyl-9,12,15,18,21,24,27-heptakis(3-guanidinopropyl)-1-imino-8,11,14,17,20,23,26,29,37-nonaoxo-32,33-dithia-2,7,10,13,16,19,22,25,28,36-decaazadotetracontane-38,42-diyl)bis(2-((E)-1-((2S,4S)-4-((2R,4S,5S,6S)-4-amino-5-hydroxy-6-methyltetrahydro-2H-pyran-2-yloxy)-2,5,12-trihydroxy-7-methoxy-6,11-dioxo-1,2,3,4,6,11-hexahydrotetracen-2-yl)-2-hydroxyethylideneaminooxy)acetamide)decaacetate at 1 mM in presence of glutathione at 3 hrs post dose by MALDI-TOF-mass spectroscopic analysis. In short, it runs like this:
as §1

A short description of data set [3]: Binding affinity to Cy5-labelled-36 base pair double stranded DNA (unknown origin) measured under infrared laser light by microscale thermophoresis. In outline: (§2)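 Microscale thermophoresis: 50 nM Cy5-labeled DNA titrated with ligand in 50 mM Tris pH 6.5, 15 mM NaCl, 10 mM MgCl2, 0.05 % Tween 20. IR laser at 10 % intensity, starting from room temperature. Fluorescence signals fitted assuming 1:1 binding to give Ka/EC50.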

The nature of data set [4]: Binding affinity to Cy5-labelled-12 base pair double stranded DNA (unknown origin) measured under infrared laser light by microscale thermophoresis. In outline: as §2
(In general: MST reads how a fluorescent partner responds to local heating, with and without ligand.)

Data set [5] in a line: Antiproliferative activity against human Kelly cells after 72 hrs by CellTiter-Glo luminescent cell viability assay. It is filed as functional, cell-based. In outline: (§3)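 1×10^3 cells/well, allowed to attach 24 h, then exposed 72 h to 0.05-20 µM drug. Viability by ATP luminescence (CellTiter-Glo) relative to untreated controls with medium correction. IC50 read from log-concentration survival curves, independent triplicates. Kelly-WT and doxorubicin-selected Kelly-ADR (tenfold resistant) cultured in RPMI1640 with 10 % FCS, 2 mM glutamine and pen/strep at 37°C, 5 % CO2.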
(In general: Cellular ATP, detected with luciferase, serves as a proxy for viable cell number.)

Data set [6] is described as follows: Antiproliferative activity against human adriamycin-resistant Kelly cells after 72 hrs by CellTiter-Glo luminescent cell viability assay. The class given is functional, cell-based. In outline:
as §3

Data set [7] can be described thus: Drug uptake in human Kelly cells at 10 uM after 24 hrs by fluorescence confocal microscopic method. It is filed as ADME, cell-based. In outline:
(§4)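 Live Kelly-WT or Kelly-ADR cells (1×10^4/well) exposed to 10 µM drug for 24 or 72 h at 37°C, 5 % CO2. Imaged by confocal laser scanning microscopy with a 63× water objective. Red signal is anthracycline-associated fluorescence.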

Data set [8] is described as follows: Drug uptake in human adriamycin-resistant Kelly cells at 10 uM after 24 hrs by fluorescence confocal microscopic method. The class given is ADME, cell-based. In outline: as §4
Data set [9] in a line: Drug uptake in nucleus of human adriamycin-resistant Kelly cells at 10 uM after 24 hrs by fluorescence confocal microscopic method. The class given is ADME. In outline: as §4
Data set [10] can be described thus: Drug uptake in human Kelly cells at 10 uM after 72 hrs by fluorescence confocal microscopic method. It is filed as ADME, cell-based. In short, it runs like this: as §4
The nature of data set [11]: Drug uptake in nucleus of human Kelly cells at 10 uM after 72 hrs by fluorescence confocal microscopic method. The class given is ADME. In outline: as §4
Data set [12] in a line: Drug uptake in cytosol of adriamycin-resistant human Kelly cells at 10 uM after 72 hrs by fluorescence confocal microscopic method. The class given is ADME. In outline:
as §4

Data set [13] is described as follows: Drug uptake in nucleus of adriamycin-resistant human Kelly cells at 10 uM after 72 hrs by fluorescence confocal microscopic method. It is filed as ADME. In short, it runs like this:
as §4

Data set [14] can be described thus: Potency index, ratio of doxorubicin Ka to compound Ka for binding affinity to Cy5-labelled-36 base pair double stranded DNA (unknown origin).
Data set [15] is described as follows: Potency index, ratio of doxorubicin EC50 to compound EC50 for binding affinity to Cy5-labelled-36 base pair double stranded DNA (unknown origin).
The subject of data set [16] is MCF7. Briefly: Antiproliferative activity against human MCF7 cells after 72 hrs by CellTiter-Glo luminescent cell viability assay. The note with it: MCF7, 72 h. It is filed as functional, cell-based.
Data set [17] in a line: Stability of the compound at pH 5 assessed as doxorubicin formation. The settings on record: buffer. The class given is physicochemical.
Data set [18] is described as follows: Potency index, ratio of doxorubicin IC50 to compound IC50 for human adriamycin-resistant Kelly cells. The class given is functional.
A short description of data set [19]: Drug uptake in human Kelly cell membrane at 10 uM after 24 hrs by fluorescence confocal microscopic method. It is filed as ADME, cell-based. In outline:
as §4

A short description of data set [20]: Drug uptake in cytosol of human Kelly cells at 10 uM after 72 hrs by fluorescence confocal microscopic method. It is filed as ADME. In short, it runs like this:
as §4

Data set [21] is described as follows: Drug uptake in nucleus of human adriamycin-resistant Kelly cells at 10 uM after 72 hrs by DRAQ5-staining based fluorescence confocal microscopic method. The class given is ADME. In short, it runs like this: (§5)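 Kelly-WT or Kelly-ADR cells exposed 72 h to 10 µM drug. Nuclei counterstained with 5 µM DRAQ5 for 5 min before live confocal imaging at 37°C, 5 % CO2. Nuclear localization scored by overlay (colocalization) with the DRAQ5 signal.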

Data set [22] can be described thus: Drug uptake in nucleus of human Kelly cells at 10 uM after 72 hrs by DRAQ5-staining based fluorescence confocal microscopic method. The class given is ADME. In short, it runs like this:
as §5

The nature of data set [23]: Drug uptake in adriamycin-resistant human Kelly cell membranes at 10 uM after 72 hrs by fluorescence confocal microscopic method. It is filed as ADME. In outline: as §4
Data set [24] can be described thus: Drug level treated with (S,S,R,S,S,S,E)-N,N'-((6S,9S,12S,15S,18S,21S,24S,27S)-30-acetamido-1-amino-6-carbamoyl-9,12,15,18,21,24,27-heptakis(3-guanidinopropyl)-1-imino-8,11,14,17,20,23,26,29,37-nonaoxo-32,33-dithia-2,7,10,13,16,19,22,25,28,36-decaazadotetracontane-38,42-diyl)bis(2-((E)-1-((2S,4S)-4-((2R,4S,5S,6S)-4-amino-5-hydroxy-6-methyltetrahydro-2H-pyran-2-yloxy)-2,5,12-trihydroxy-7-methoxy-6,11-dioxo-1,2,3,4,6,11-hexahydrotetracen-2-yl)-2-hydroxyethylideneaminooxy)acetamide)decaacetate at 1 mM in presence of glutathione at 1 min post dose by MALDI-TOF-mass spectroscopic analysis. In outline: as §1

Each structure is given as a SMILES string. Activity calls are given as the source filed them. The calls are words filed in the database; no cut-off is given here. A value given as a limit tells only on which side of the number the result lay.

Regarding `COc1cccc2c1C(=O)c1c(O)c3c(c(O)c1C2=O)C[C@@](O)(/C(CO)=N/OCC(=O)NCCCC[C@H](NC(=O)CO/N=C(\CO)[C@]1(O)Cc2c(O)c4c(c(O)c2[C@@H](O[C@H]2C[C@H](N)[C@H](O)[C@H](C)O2)C1)C(=O)c1c(OC)cccc1C4=O)C(=O)NCCSSCCNC(=O)[C@H](CCCCNC(=O)CO/N=C(\CO)[C@]1(O)Cc2c(O)c4c(c(O)c2[C@@H](O[C@H]2C[C@H](N)[C@H](O)[C@H](C)O2)C1)C(=O)c1c(OC)cccc1C4=O)NC(=O)CO/N=C(\CO)[C@]1(O)Cc2c(O)c4c(c(O)c2[C@@H](O[C@H]2C[C@H](N)[C@H](O)[C@H](C)O2)C1)C(=O)c1c(OC)cccc1C4=O)C[C@@H]3O[C@H]1C[C@H](N)[C@H](O)[C@H](C)O1`, in [1], the Drug metabolism result is “Metabolite detected”.
For `COc1cccc2c1C(=O)c1c(O)c3c(c(O)c1C2=O)C[C@@](O)(/C(CO)=N/OCC(=O)NCCCC[C@H](NC(=O)CO/N=C(\CO)[C@]1(O)Cc2c(O)c4c(c(O)c2[C@@H](O[C@H]2C[C@H](N)[C@H](O)[C@H](C)O2)C1)C(=O)c1c(OC)cccc1C4=O)C(=O)NCCSSC[C@H](NC(=O)CC[C@@H](N)C(=O)O)C(=O)NCC(=O)O)C[C@@H]3O[C@H]1C[C@H](N)[C@H](O)[C@H](C)O1`, the Drug metabolism result in data set [2] was “Metabolite detected”.
`COc1cccc2c1C(=O)c1c(O)c3c(c(O)c1C2=O)C[C@@](O)(C(=O)CO)C[C@@H]3O[C@H]1C[C@H](N)[C@H](O)[C@H](C)O1` [DOXORUBICIN] came in with a concentration giving a half-maximal response (EC50) in [3] of 1.16 µM. Binding in [3] was put at a Kd of 1.13 µM. For the same molecule, in [4], the result was inactive. The IC50 in [5] was determined as 0.18 µM; in data set [6], 6.57 µM. Moreover, the Drug uptake result is “Active” in data set [7]; “Active” in data set [8]; “Active” in data set [9]; “Active” in [10]; “Active” in data set [11]; “Not Active” in data set [12]. Also, in data set [13], the Drug uptake result was “Not Active”.
In data set [3], `COc1cccc2c1C(=O)c1c(O)c3c(c(O)c1C2=O)C[C@@](O)(/C(CO)=N/OCC(=O)NCCCC[C@H](NC(=O)CO/N=C(\CO)[C@]1(O)Cc2c(O)c4c(c(O)c2[C@@H](O[C@H]2C[C@H](N)[C@H](O)[C@H](C)O2)C1)C(=O)c1c(OC)cccc1C4=O)C(=O)NCCSSc1ccccn1)C[C@@H]3O[C@H]1C[C@H](N)[C@H](O)[C@H](C)O1` registered a concentration giving a half-maximal response (EC50) of 0.15 µM, a Ka of 7.9 ×10⁶ /M and a dissociation constant Kd of 0.126 µM. For the same molecule, the result in data set [4] was inactive. Also, the Ratio in [14] stood at 10. Further, in [15], the Ratio EC50 came out at 10. In data set [16], this molecule gave an IC50 of 6.73 µM. The molecule also yielded a concentration for half-maximal inhibition (IC50) in data set [5] of 1.79 µM. The same molecule yielded an IC50 in data set [6] of 7.33 µM.
As for `CC(=O)N[C@@H](CS)C(=O)N[C@@H](CCCNC(=N)N)C(=O)N[C@@H](CCCNC(=N)N)C(=O)N[C@@H](CCCNC(=N)N)C(=O)N[C@@H](CCCNC(=N)N)C(=O)N[C@@H](CCCNC(=N)N)C(=O)N[C@@H](CCCNC(=N)N)C(=O)N[C@@H](CCCNC(=N)N)C(=O)N[C@@H](CCCNC(=N)N)C(N)=O`, the IC50 in data set [16], in data set [5] and in data set [6] was ≥ 100 µM throughout.
Consider `CC(=O)O.CC(=O)O.CC(=O)O.CC(=O)O.CC(=O)O.CC(=O)O.CC(=O)O.CC(=O)O.CC(=O)O.CC(=O)O.COc1cccc2c1C(=O)c1c(O)c3c(c(O)c1C2=O)C[C@@](O)(/C(CO)=N/OCC(=O)NCCCC[C@H](NC(=O)CO/N=C(\CO)[C@]1(O)Cc2c(O)c4c(c(O)c2[C@@H](O[C@H]2C[C@H](N)[C@H](O)[C@H](C)O2)C1)C(=O)c1c(OC)cccc1C4=O)C(=O)NCCSSC[C@H](NC(C)=O)C(=O)N[C@@H](CCCNC(=N)N)C(=O)N[C@@H](CCCNC(=N)N)C(=O)N[C@@H](CCCNC(=N)N)C(=O)N[C@@H](CCCNC(=N)N)C(=O)N[C@@H](CCCNC(=N)N)C(=O)N[C@@H](CCCNC(=N)N)C(=O)N[C@@H](CCCNC(=N)N)C(=O)N[C@@H](CCCNC(=N)N)C(N)=O)C[C@@H]3O[C@H]1C[C@H](N)[C@H](O)[C@H](C)O1`, for which the Stability result in data set [17] is “Stable”. Moreover, the half-maximal inhibitory concentration (IC50) in data set [16] was found to be 3.66 µM; in data set [5], 2.47 µM; in data set [6], 2.76 µM. For the same molecule, in data set [18], the “Ratio IC50” value was 3. For the same molecule, the Drug uptake result in data set [19], in data set [7], in data set [8], in [10], in data set [20] and in data set [13] was “Active” throughout. For the same molecule, the Drug uptake entry in data set [21], in data set [22] and in data set [23] was “Active” each time.
In the case of `COc1cccc2c1C(=O)c1c(O)c3c(c(O)c1C2=O)C[C@@](O)(/C(CO)=N/OCC(=O)NCCCC[C@H](NC(=O)CO/N=C(\CO)[C@]1(O)Cc2c(O)c4c(c(O)c2[C@@H](O[C@H]2C[C@H](N)[C@H](O)[C@H](C)O2)C1)C(=O)c1c(OC)cccc1C4=O)C(=O)NCCS)C[C@@H]3O[C@H]1C[C@H](N)[C@H](O)[C@H](C)O1`, the Drug metabolism result in data set [24] is “Metabolite detected”.

The EC50 is the concentration giving half of the maximal effect. Higher therefore signals weaker potency. The term Kd denotes the equilibrium constant for the complex coming apart. Low values mean a tighter complex, high ones a looser complex. As usually defined, the IC50 is the point on the concentration scale where inhibition reaches its midpoint. Lower therefore signals greater potency in that assay.
